Measurements from ChEMBL document CHEMBL1135642, “Synthesis and biological evaluation of 7,8,9,10-tetrahydroimidazo[1,2-c]pyrido[3,4-e]pyrimdin-5(6H)-ones as functionally selective ligands of the benzodiazepine receptor site on the GABA(A) receptor” (J Med Chem, 2002).
Activity calls are given as the source filed them. The calls are words filed in the database; no cut-off is given here.

Legend:
[1] = target: T1, Gamma-aminobutyric acid receptor subunit alpha-2 (Homo sapiens) (UniProt P47869); test: Maximum percent potentiation against gamma-aminobutyric acid (GABA) A receptor, alpha 2; conditions: Xenopus laevis
T1 sequence (whole entry): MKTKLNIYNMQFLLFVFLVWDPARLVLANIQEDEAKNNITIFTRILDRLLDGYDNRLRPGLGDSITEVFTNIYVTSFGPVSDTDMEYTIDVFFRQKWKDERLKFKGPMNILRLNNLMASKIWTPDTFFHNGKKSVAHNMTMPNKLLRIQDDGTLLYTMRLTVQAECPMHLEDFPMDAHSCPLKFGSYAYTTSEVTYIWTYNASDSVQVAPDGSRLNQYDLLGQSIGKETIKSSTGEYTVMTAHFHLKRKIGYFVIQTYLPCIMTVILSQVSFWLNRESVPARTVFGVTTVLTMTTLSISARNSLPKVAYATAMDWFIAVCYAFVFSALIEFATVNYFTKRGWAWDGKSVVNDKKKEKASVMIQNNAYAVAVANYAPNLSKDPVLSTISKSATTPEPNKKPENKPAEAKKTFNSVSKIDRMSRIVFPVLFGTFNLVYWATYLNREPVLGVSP
In short: (§1)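 Xenopus laevis oocytes were injected with human cRNA for the α, β and γ subunits needed to express each receptor subtype (α1, α2, α3 or α5). Electrophysiological recording was used to read potentiation, and the effective concentration and maximal percent potentiation were derived from it.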

[2] = target: T2, Gamma-aminobutyric acid receptor subunit alpha-2 (Homo sapiens, UniProt P47869); test: Effective concentration against gamma-aminobutyric acid (GABA) A receptor, alpha 2; design: species or system Xenopus laevis; in short: as §1
T2 sequence (P47869 whole entry): T1 sequence (whole entry)

[3] = target: T3, Gamma-aminobutyric acid receptor subunit alpha-3 (Homo sapiens) (UniProt P34903); test: Maximum percent potentiation against gamma-aminobutyric acid (GABA) A receptor, alpha 3; conditions: Xenopus laevis; in short: as §1
T3 sequence (whole entry): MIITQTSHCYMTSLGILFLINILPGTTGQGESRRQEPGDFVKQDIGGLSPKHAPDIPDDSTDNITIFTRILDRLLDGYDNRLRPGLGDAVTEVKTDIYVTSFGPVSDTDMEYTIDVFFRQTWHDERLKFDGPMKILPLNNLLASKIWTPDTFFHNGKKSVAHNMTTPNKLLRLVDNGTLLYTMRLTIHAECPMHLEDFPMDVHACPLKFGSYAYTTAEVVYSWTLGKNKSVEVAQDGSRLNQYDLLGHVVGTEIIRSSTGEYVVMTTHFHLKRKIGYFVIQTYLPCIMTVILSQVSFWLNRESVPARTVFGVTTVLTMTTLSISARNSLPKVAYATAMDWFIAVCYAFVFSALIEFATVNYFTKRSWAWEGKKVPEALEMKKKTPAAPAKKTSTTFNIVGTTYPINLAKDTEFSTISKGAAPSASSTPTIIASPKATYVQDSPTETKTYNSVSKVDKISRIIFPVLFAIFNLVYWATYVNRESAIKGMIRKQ

[4] = target: T4, Gamma-aminobutyric acid receptor subunit alpha-3 (Homo sapiens, UniProt P34903); test: Effective concentration against gamma-aminobutyric acid (GABA) A receptor, alpha 3; design: species or system Xenopus laevis; in short: as §1
T4 sequence (P34903 whole entry): T3 sequence (whole entry)

[5] = target: T5, Gamma-aminobutyric acid receptor subunit alpha-5 (Homo sapiens) (UniProt P31644); test: Maximum percent potentiation against gamma-aminobutyric acid (GABA) A receptor, alpha 5; conditions: Xenopus laevis; in short: as §1
T5 sequence (whole entry): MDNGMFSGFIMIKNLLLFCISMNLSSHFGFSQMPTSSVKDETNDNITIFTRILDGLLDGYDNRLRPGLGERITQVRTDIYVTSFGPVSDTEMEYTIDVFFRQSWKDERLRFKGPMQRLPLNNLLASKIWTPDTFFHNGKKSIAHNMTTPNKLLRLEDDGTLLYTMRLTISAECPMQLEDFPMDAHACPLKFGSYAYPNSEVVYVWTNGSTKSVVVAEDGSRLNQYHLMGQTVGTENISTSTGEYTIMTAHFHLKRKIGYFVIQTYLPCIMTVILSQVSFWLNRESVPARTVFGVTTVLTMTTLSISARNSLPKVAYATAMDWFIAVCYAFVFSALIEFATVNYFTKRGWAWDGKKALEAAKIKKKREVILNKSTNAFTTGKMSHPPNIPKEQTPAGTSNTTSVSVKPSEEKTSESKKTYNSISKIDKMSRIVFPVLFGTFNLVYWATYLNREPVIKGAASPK

[6] = target: GABA-A receptor; anion channel; test: Binding affinity was determined by displacement of [3H]flumazenil from rat cortex homogenates; type: functional
In short: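 Displacement of [3H]flumazenil from rat cortex homogenates. Values are averages (±SD); some analogues were run once as a single set of triplicates. NA means an IC50 was not achieved at the highest dose tested.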

[7] = target: T6, Gamma-aminobutyric acid receptor subunit alpha-1 (Homo sapiens, UniProt P14867); test: Effective concentration against gamma-aminobutyric acid (GABA) A receptor, alpha 1; design: species or system Xenopus laevis; in short: as §1
T6 sequence (P14867 whole entry): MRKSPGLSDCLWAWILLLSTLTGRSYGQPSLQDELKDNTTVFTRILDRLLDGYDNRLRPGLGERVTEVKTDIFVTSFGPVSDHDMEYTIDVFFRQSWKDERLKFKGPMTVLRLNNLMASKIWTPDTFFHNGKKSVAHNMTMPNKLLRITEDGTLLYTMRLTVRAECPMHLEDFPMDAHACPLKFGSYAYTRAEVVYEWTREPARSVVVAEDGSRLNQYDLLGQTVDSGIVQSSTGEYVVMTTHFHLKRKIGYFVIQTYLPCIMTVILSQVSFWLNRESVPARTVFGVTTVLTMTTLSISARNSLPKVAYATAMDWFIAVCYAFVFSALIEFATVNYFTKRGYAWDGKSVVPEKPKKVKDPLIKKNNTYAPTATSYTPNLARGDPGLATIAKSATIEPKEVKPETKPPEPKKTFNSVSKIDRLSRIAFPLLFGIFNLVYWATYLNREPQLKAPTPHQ

[8] = target: T7, Gamma-aminobutyric acid receptor subunit alpha-1 (Homo sapiens) (UniProt P14867); test: Maximum percent potentiation against gamma-aminobutyric acid (GABA) A receptor, alpha 1; conditions: Xenopus laevis; in short: as §1
T7 sequence (whole entry): T6 sequence (P14867 whole entry)

[9] = target: GABA-A receptor; anion channel (Rattus norvegicus) (UniProt O09028+P15431+P18506+P18508+P19969+P20236+P23574+P23576+P28471+P28473+P30191+P62813+P63079+P63138+Q91ZM7+Q9ES14); test: Binding affinity by displacement of [3H]flumazenil from rat cortex homogenates; Not active; type: functional
In short: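 Displacement of [3H]flumazenil from rat cortex homogenates. […] Values are averages (±SD); some analogues were run once as a single set of triplicates. NA means an IC50 was not achieved at the highest dose tested.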

[10] = target: T8, Gamma-aminobutyric acid receptor subunit alpha-5 (Homo sapiens, UniProt P31644); test: Effective concentration against Gamma-aminobutyric acid A receptor, alpha 5; design: species or system Xenopus laevis; in short: as §1
T8 sequence (P31644 whole entry): T5 sequence (whole entry)

Rattus norvegicus = species: Rattus norvegicus; test: Rat behavioral spontaneous Locomotor Activity; type: functional
In short: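 Male Sprague-Dawley rats received the test drug iv in 50% aqueous PEG-400, which also served as the control vehicle. They were then placed in an automated activity monitor, and movement time, total distance and vertical activity were recorded over 15 min. Each drug was compared against vehicle, and NS marks a difference that was not significant.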

SMILES	Activity [1]	EC50 [2]	Activity [3]	EC50 [4]	Activity [5]	Ki [6]	EC50 [7]	Activity [8]	NA [9]	EC50 [10]	OMNI med (Rattus norvegicus)	minimum effective dose on locomotor activity (Rattus norvegicus)
CCC(=O)N1CCc2nc(O)n3cc(-c4ccccc4F)nc3c2C1	22%	110 nM	9%	116 nM	0%	216 nM	95 nM	12%	–	–	–	–
Oc1nc2c(c3nc(-c4ccccc4F)cn13)CNCC2	–	–	–	–	–	–	–	–	inactive	–	–	–
Cc1ccc(-c2cn3c(O)nc4c(c3n2)CN(Cc2ccccc2)CC4)cc1	94%	1180 nM	174%	3830 nM	17%	43 nM	266 nM	62%	–	650 nM	–	–
Oc1nc2c(c3nc(-c4ccccc4F)cn13)CN(Cc1cccs1)CC2	54%	67 nM	96%	367 nM	49%	0.5 nM	107 nM	50%	–	375 nM	–	–
Cc1nnc2n1-c1ccc(Cl)cc1C(c1ccccc1)=NC2 [ALPRAZOLAM]	333%	12 nM	774%	69 nM	206%	3.3 nM	37 nM	327%	–	10 nM	0.125 mg/kg	–
O=c1[nH]c2c(c3nc(-c4ccccc4F)cn13)CN(Cc1cnc[nH]1)CC2	–	459 nM	–	425 nM	–	10.1 nM	118 nM	–	–	439 nM	–	–
O=c1[nH]c2c(c3nc(-c4ccccc4F)cn13)CN(CC1CCCCC1)CC2	–	202 nM	–	213 nM	–	0.9 nM	127 nM	–	–	231 nM	–	–
CCC(=O)N1CCc2nc(O)n3cc(-c4ccc(OC)cc4)nc3c2C1	–	–	–	–	–	–	–	–	inactive	–	–	–
O=c1[nH]c2c(c3nc(-c4ccc(F)cc4F)cn13)CN(Cc1ccccc1)CC2	–	210 nM	–	500 nM	–	2 nM	92 nM	–	–	323 nM	–	–
Oc1nc2c(c3nc(-c4ccc(F)cc4)cn13)CN(Cc1ccccc1)CC2	155%	–	–	–	–	–	–	186%	–	–	–	1 mg/kg
CCCCN1CCc2nc(O)n3cc(-c4ccccc4F)nc3c2C1	86%	247 nM	72%	394 nM	4%	7.3 nM	258 nM	70%	–	291 nM	–	–
O=c1[nH]c2c(c3nc(-c4ccccc4F)cn13)CN(Cc1ccccc1)CC2	–	20 nM	–	20 nM	–	1.3 nM	18 nM	–	–	74 nM	–	–
COc1ccc(-c2cn3c(O)nc4c(c3n2)CN(C(=O)c2ccccc2)CC4)cc1	–	–	–	–	–	–	–	–	inactive	–	–	–
Oc1nc2c(c3nc(-c4cccc(F)c4)cn13)CN(Cc1ccccc1)CC2	81%	–	–	–	–	–	–	92%	–	–	–	2 mg/kg
Oc1nc2c(c3nc(-c4ccccc4F)cn13)CN(CC1CC1)CC2	36%	1160 nM	28%	424 nM	7%	30 nM	135 nM	31%	–	94 nM	–	–
Oc1nc2c(c3nc(-c4ccccc4F)cn13)CN(Cc1cccnc1)CC2	78%	–	81%	–	0%	–	–	29%	–	–	–	0.5 mg/kg
O=C(c1ccccc1)N1CCc2nc(O)n3cc(-c4cccc(Cl)c4)nc3c2C1	–	–	–	–	–	–	–	–	inactive	–	–	–
COc1ccc(-c2cn3c(O)nc4c(c3n2)CN(Cc2ccccc2)CC4)cc1	142%	–	–	–	–	–	–	122%	–	–	–	0.06 mg/kg
Cc1ccc(-c2nc3ccc(C)cn3c2CC(=O)N(C)C)cc1 [ZOLPIDEM]	291%	–	700%	–	< 20%	–	–	322%	–	> 3000 nM	0.25 mg/kg	–
Oc1nc2c(c3nc(-c4ccccc4F)cn13)CN(c1ncccn1)CC2	44%	84 nM	35%	117 nM	0%	133 nM	–	0%	–	–	–	–
O=C(OCc1ccccc1)N1CCc2[nH]c(=O)n3cc(-c4ccccc4F)nc3c2C1	–	< 100 nM	–	–	–	39 nM	< 100 nM	–	–	1000 nM	–	–
